Bioassay records as filed in PubChem.
TRPML3 ag: agonists of human TRPML3 channel. Q8TDD5. HEK293 TRPML3-YFP, Fluo-8 calcium fluorescence; 100% = the carbachol control signal. activation, % at 3 µM. 220,000 tested, 0.29% active. AID 1448;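 active means activation above its plate's cutoff, the mean activation of the plate's test wells plus 3 SD, cut at about 12% in these data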;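 further: 0% = DMSO only wells and 100% = carbachol wells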
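Test system: TRPML3-YFP stable HEK293 cells. Doses: single point at 3 µM. Incubation: dye loading 1 h 37 °C then 30 min ambient, 125 s read. Signal: Fluo-8 calcium dye fluorescence, ex 470-495, em 515-575 nm. Measure: percent activation from peak-to-basal fluorescence ratio, scaled between DMSO and carbachol.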
GPR7 antagonist: blocks human GPR7 receptor signaling | P48145 | GPR7-expressing cells, fluorescence antagonist assay | 290,000 tested, 1.1% active | inhibition, % at 4.4 µM; in the data active means inhibition above about 16%, passing the limit was not always enough;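 further: cells stimulated with the agonist NPW; 0% = agonist with vehicle and 100% = vehicle without agonist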
Target sequence (P48145 whole entry, looked up): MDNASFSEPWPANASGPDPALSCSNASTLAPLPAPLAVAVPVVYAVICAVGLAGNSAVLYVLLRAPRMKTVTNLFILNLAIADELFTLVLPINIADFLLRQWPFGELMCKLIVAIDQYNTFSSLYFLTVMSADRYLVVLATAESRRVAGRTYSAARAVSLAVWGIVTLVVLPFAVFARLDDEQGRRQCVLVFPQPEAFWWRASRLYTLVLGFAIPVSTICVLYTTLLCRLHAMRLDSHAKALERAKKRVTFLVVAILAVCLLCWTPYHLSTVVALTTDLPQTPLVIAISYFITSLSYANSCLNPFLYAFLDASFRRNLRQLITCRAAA
TRPN1 ag: activates the zebrafish TRPN1 channel. activation, % at 3 µM. 220,000 tested, 0.18% active. HEK293 zebrafish TRPN1-YFP, Fluo-8 calcium fluorescence; 100% = response to 87 µM carbachol;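 active means activation above its plate's cutoff, the mean activation of test wells on that plate plus 3 SD, cut at about 19% in these data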;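 further: 0% = DMSO alone and 100% = 87 µM carbachol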
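Material: zebrafish TRPN1-YFP in HEK293 cells. Doses: one dose of 3 µM, 0.3% DMSO. Incubation: dye 1 h 37 °C plus 30 min RT. Measured by: intracellular calcium fluorescence with Fluo-8.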
TAAR1 antag: antagonists of human TAAR1. inhibition, % at 3 µM. 360,000 tested, 1.5% active. Q96RJ0. CHO RD-HGA16 TAAR1, Fluo-8 calcium fluorescence, antagonist. AID 624466;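 active means inhibition above a per-plate cutoff, the mean inhibition of test compounds on that plate plus 3 SD, cut at about 49% in these data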;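 further: 0% = DMSO plus EC80 beta-PEA response and 100% = DMSO alone without agonist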
Target sequence (Q96RJ0 whole entry, looked up): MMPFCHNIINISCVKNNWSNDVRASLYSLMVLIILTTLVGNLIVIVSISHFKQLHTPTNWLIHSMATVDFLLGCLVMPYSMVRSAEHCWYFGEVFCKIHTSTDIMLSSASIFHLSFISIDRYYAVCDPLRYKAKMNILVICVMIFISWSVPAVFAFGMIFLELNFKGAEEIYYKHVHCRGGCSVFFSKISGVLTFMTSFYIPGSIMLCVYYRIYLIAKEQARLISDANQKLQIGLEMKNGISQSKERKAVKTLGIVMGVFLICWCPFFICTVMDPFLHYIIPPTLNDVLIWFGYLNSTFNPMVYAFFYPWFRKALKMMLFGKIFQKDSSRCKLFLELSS
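Test system: CHO RD-HGA16 cells bearing hTAAR1 | Reagent: β-PEA, EC80 | Compound dosing: 3 µM, single point | Schedule: Dye loading 75 min at 37 °C, then 30 min room temperature | Signal: Calcium fluorescence with Fluo-8 | Evaluation: Percent inhibition of PEA-evoked calcium signal, max/basal emission ratio | Control set: DMSO-only wells and EC80 β-PEA-stimulated wells | Repeats: Singlicate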
LANA-H2A inh: blocks KSHV LANA binding to histone H2A/H2B; inhibition, % (no concentration beside the values); Q9QR71; AID 2629; 320,000 tested, 0.6% active; cell-free LANA-H2A/H2B peptide, fluorescence polarization; in the data active means inhibition mostly above about 10%, no sharp cut-off; inactive means mostly below about 6.7%
TAAR1 agonist: agonists of human TAAR1; 360,000 tested, 0.99% active; AID 624467; CHO RD-HGA16 TAAR1, Fluo-8 calcium fluorescence; vehicle wells 0%, saturating PEA agonist 100%; activation, % at 3 µM;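 active means activation above the mean activation of all test compounds in the run plus 3 SD, cut at about 38% in these data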
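Assay system: CHO-derived RD-HGA16 cells with stable Gα16 and human TAAR1; timing: 17-24 h seeding, 75 min 37 °C dye, 30 min RT; read-out: % activation from peak over basal fluorescence ratio, DMSO-to-PEA scaled; measured by: kinetic Fluo-8 calcium fluorescence; benchmarks: low control DMSO, high control PEA (EC100); doses: 3 µM single concentration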
GPR7 antag cf: human GPR7 antagonism, confirmation assay. shares compounds with GPR7 antagonist. GPR7-expressing cells, calcium fluorescence antagonist mode. inhibition, % at 4.4 µM. AID 1952. 2,400 tested, 52% active; in the data active means inhibition above about 24%;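 further: stimulated with the GPR7 agonist NPW; 0% = agonist plus vehicle and 100% = vehicle alone without agonist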
MCHR1 antagonist: antagonizes human MCHR1, a GPR7 antagonist counter-screen; shares compounds with GPR7 antagonist; MCHR1-expressing cells, fluorescence antagonist assay; inhibition, % at 4.4 µM; 2,400 tested, 62% active; AID 2148; in the data active means inhibition above about 22%;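 further: 0% = vehicle with agonist and 100% = vehicle without agonist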
TAAR1 ag conf: human TAAR1 agonism, confirmed; AID 651783; 2,400 tested, 82% active; activation, % at 3 µM; shares compounds with TAAR1 agonist; CHO RD-HGA16 TAAR1, Fluo-8 calcium fluorescence; scaled: DMSO 0%, maximal phenethylamine 100%;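 active means activation above a cutoff set at the run's mean compound activation plus 3 SD, cut at about 39% in these data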
Ga16 nonsel ag: nonselective agonism, TAAR1 counter-screen | CHO-Ga16 parental, Fluo-8 calcium fluorescence; normalized to maximal ATP response, DMSO zero | 2,400 tested, 50% active | AID 651787 | shares compounds with TAAR1 agonist | activation, % at 3 µM;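 active means activation above the run cutoff, the mean activation over all tested wells plus 3 SD, cut at about 12% in these data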;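 further: 0% = DMSO wells and 100% = maximal ATP response on the peak over basal ratio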
TAAR1 desensitize: counter-screen for human TAAR1 agonists: agonists that desensitize TAAR1; shares compounds with TAAR1 agonist; CHO RD-HGA16 hTAAR1, Fluo-8 calcium, beta-PEA response inhibition; inhibition, % at 3 µM; 2,400 tested, 46% active; AID 651951;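 active means inhibition above the run cutoff, the mean inhibition of all test compounds plus 3 SD, cut at about 49% in these data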;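 further: beta-PEA stimulus applied at its EC80; loss of beta-PEA calcium signal after compound pretreatment read as receptor desensitization; 0% = DMSO with beta-PEA at EC80 and 100% = DMSO alone without agonist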
Ga16 nonsel ant: counter-screen for TAAR1 agonists: nonselective Ga16 antagonists; 2,400 tested, 39% active; shares compounds with TAAR1 agonist; inhibition, % at 3 µM; CHO-Ga16 ATP-induced calcium, Fluo-8 fluorescence;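 active means inhibition above the plate's mean compound inhibition plus 3 SD, computed per plate, cut at about 22% in these data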;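 further: 0% = EC80 ATP with DMSO and 100% = DMSO wells without ATP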
The depositor's hits bear a star; / = no result given. This is a sample that favours compounds with a hit; in the whole collection about 3.4% have one here.

SMILES	TRPML3 ag	GPR7 antagonist	TRPN1 ag	TAAR1 antag	LANA-H2A inh	TAAR1 agonist	GPR7 antag cf	MCHR1 antagonist	TAAR1 ag conf	Ga16 nonsel ag	TAAR1 desensitize	Ga16 nonsel ant
COc1ccccc1NC(=S)NC(=O)Cc1ccc(Cl)cc1	/	53.5*	/	106.7*	0.1	125.0*	30.9*	36.7*	126.3*	88.5*	101.0*	72.9*
CCC(C)NCCOc1ccc(C(C)(C)c2ccccc2)cc1 (stereo not given)	2.1	21.5*	3.4	-6.9	13.6*	53.8*	27.4*	30.1*	69.3*	39.4*	34.2	26.4*
CCCN1CCN(CCCNC(=O)CN2C(=O)c3cccnc3Oc3ccc(Cl)cc32)CC1	/	-1.7	/	-9.7	5.1	0.5	/	/	/	/	/	/
CC[C@@H](C(=O)[C@@H](C)[C@@H](O)[C@H](C)CCc1ccc(C)c(O)c1C(=O)O)[C@H]1O[C@](CC)([C@H]2CC[C@](O)(CC)[C@H](C)O2)C[C@@H]1C	/	48.4*	/	67.3*	1.6	76.5*	47.7*	38.4*	73.0*	64.6*	73.4*	52.3*
COc1ccccc1-n1c(SCC(N)=O)nnc1-c1ccc(S(=O)(=O)N2CCCCC2)cc1	4.5	38.8*	16.9	-4.4	-4.8	52.3*	42.2*	16.1	27.4	8.6	20.4	23.6*
O=C(c1ccc(S(=O)(=O)Nc2ccccc2)cc1)N1CCCC(C(F)(F)F)C1 (stereo not given)	/	47.8*	/	65.1*	2.9	116.5*	61.1*	36.2*	99.3*	57.8*	56.5*	29.8*
COC(=O)C1=C(C)N(C)C(=NCc2ccc(C(F)(F)F)cc2)NC1c1cccc(Cl)c1 (stereo not given)	/	/	/	29.9	/	24.6	/	/	/	/	/	/
Cc1cccc(NC(=S)NC(=O)Cc2ccccc2)c1C	/	24.3*	/	65.0*	-0.5	82.0*	33.8*	17.6	77.3*	54.5*	46.3	31.8*
CCCC(=O)Nc1cccc(S(=O)(=O)N(C)c2ccccc2)c1	-0.1	-7.0	-0.1	-4.5	1.3	0.8	/	/	/	/	/	/
O=C(COc1ccc(Br)cc1CNCCc1ccccc1)NCc1ccccc1	0.5	30.9*	1.4	68.8*	-2.3	93.8*	40.1*	53.6*	88.7*	25.0*	80.2*	43.3*
Cc1cc(N2CCCCC2)nc(NCc2ccccc2)n1	6.3	84.1*	47.4*	64.1*	-1.9	99.5*	73.4*	88.9*	73.4*	38.0*	70.9*	49.6*
O=C(CNS(=O)(=O)c1ccc([N+](=O)[O-])cc1)N/N=C\c1ccc(O)cc1	/	40.6*	/	68.3*	2.4	68.1*	46.2*	34.4*	100.9*	39.5*	89.3*	63.2*
O=C1/C(=C\c2cc([N+](=O)[O-])ccc2O)SC(=S)N1Cc1ccc(Cl)cc1	/	35.0*	/	86.8*	-24.2	83.7*	46.8*	85.8*	112.7*	121.1*	102.4*	96.8*
CN(/N=C/c1ccc(-c2ccc([N+](=O)[O-])cc2)o1)c1ccccc1	/	45.4*	/	67.8*	-0.1	66.1*	56.3*	71.5*	44.2*	71.1*	63.5*	73.7*
O=c1[nH]cc(NCCc2ccccc2)c(=O)[nH]1	1.0	-9.2	-0.2	/	-6.6	/	/	/	/	-0.5	/	16.2
CN(C)CCCN(C(=O)c1ccc(S(=O)(=O)N2CCc3ccccc3C2)cc1)c1nc2ccc(F)cc2s1	/	46.0*	/	50.0*	-9.5	75.0*	76.5*	63.5*	69.2*	46.3*	39.9	42.4*
CCCc1c(-c2cccc(Br)c2)ncn1CCc1ccccc1OC	/	/	/	33.4	/	20.3	/	/	/	/	/	/
Cc1cc(C(=O)CSc2ccc(F)cc2)cc(C)c1O	/	-1.3	/	30.0	4.1	3.0	/	/	/	/	/	/
CC(=O)Nc1ccc(Sc2ncccc2C(=O)Nc2ccc(OC(F)(F)F)cc2)cn1	31.4*	96.8*	48.2*	104.2*	-0.3	138.8*	98.3*	102.5*	143.0*	107.0*	104.3*	89.7*
COc1cccc(NC(=S)NC(=O)Cc2ccc(Cl)cc2)c1	/	34.8*	/	84.1*	1.8	92.8*	64.2*	40.7*	123.6*	82.8*	91.1*	68.7*
CC(C)(C)c1ccc(S(=O)(=O)NCC2CCN(C(=O)C(=O)c3cccs3)CC2)cc1	/	/	/	31.1	/	0.6	/	/	/	/	/	/
COc1ccc(N2CCN(C(=O)CCc3ccc(S(=O)(=O)NCC(C)C)cc3)CC2)cc1	1.2	2.0	6.2	-8.5	4.6	16.1	/	/	/	/	/	/
COc1ccc(CCn2c(=N)c(C(=O)NC3CCCC3)cc3c(=O)n4cccc(C)c4nc32)cc1	/	-9.9	/	10.2	-4.4	4.8	/	/	/	/	/	/
Nc1nn(-c2ccccc2)c(N)c1N=Nc1cccc(F)c1	0.0	1.3	1.0	-12.2	-1.8	1.2	/	/	/	/	/	/
COc1ccc(OCc2ccc(/C=N\NC(=O)c3sccc3C)o2)cc1	/	5.8	/	0.6	1.6	-0.8	/	/	/	/	/	/
COc1cc(OC)c(OC)cc1CCC(C)NCCC(c1ccccc1)c1ccccc1 (stereo not given)	/	60.1*	/	23.3	2.2	51.8*	54.9*	48.9*	48.4*	19.3*	39.0	24.7*
CCOc1ccc(NS(=O)(=O)c2ccc(C(=O)NCC(c3ccc(OC)cc3)N3CCOCC3)cc2)cc1 (stereo not given)	/	/	/	1.7	0.7	25.0	/	/	/	/	/	/
Cc1ccc(NS(=O)(=O)c2ccc(C(=O)N3CC(C)OC(C)C3)cc2)cc1 (stereo not given)	/	37.0*	/	56.6*	1.1	127.3*	35.7*	34.6*	118.2*	68.2*	61.1*	31.1*
